Bioassay records (PubChem)
This excerpt belongs to a sample that is enriched for hits.
D1 mod: D1 CRE-luciferase signal change, two-sided – cell-based, HEK293 D1, dopamine EC30, D1 allosteric modulator project, primary screen; hit rate 5.9% among 58,000; dopamine EC30 potentiation; actives deviate in either direction; B-score at 10 µM; AID 641, 2007; D(1A) dopamine receptor (Homo sapiens), P21728;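 active means luminescence count or its row- and column-corrected plate score outside the 99.7% band of the plate's sample wells, on either side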
Target sequence (P21728 whole entry, looked up): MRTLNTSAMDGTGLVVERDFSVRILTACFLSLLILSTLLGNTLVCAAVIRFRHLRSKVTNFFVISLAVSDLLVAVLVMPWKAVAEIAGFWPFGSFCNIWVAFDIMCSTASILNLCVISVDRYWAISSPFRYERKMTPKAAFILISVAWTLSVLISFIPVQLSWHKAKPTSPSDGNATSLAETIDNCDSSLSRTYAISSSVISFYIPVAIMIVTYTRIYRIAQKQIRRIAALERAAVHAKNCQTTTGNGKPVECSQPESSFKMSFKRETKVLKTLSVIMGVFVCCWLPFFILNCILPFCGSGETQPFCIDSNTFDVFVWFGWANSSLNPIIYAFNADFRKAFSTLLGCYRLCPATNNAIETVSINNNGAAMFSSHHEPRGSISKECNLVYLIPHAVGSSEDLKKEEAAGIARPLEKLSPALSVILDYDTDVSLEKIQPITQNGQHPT
hDAT+cocaine: changed hDAT dopamine uptake under cocaine IC80, either direction, primary screen, cocaine antagonist project, cell-based, LLC-PK1 hDAT, [14C]-dopamine uptake, MLSMR. Sodium-dependent dopamine transporter (Homo sapiens), Q01959. LLC-PK1 hDAT cells, [14C]-dopamine uptake with cocaine IC80; actives deviate in either direction. B-score at 10 µM. hit rate 1.3% among 110,000;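 active means Z score or B-score, a plate-position-corrected score, falls beyond the plate's 99.7% confidence bounds, in either direction; inactive means both scores lie inside the 99.7% bounds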;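 further: scored against the spread of the other compound wells on the same plate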
E coli RNAP: E. coli RNAP inhibitors, biochemical | DNA-directed RNA polymerase subunit beta (Escherichia coli (strain K12)), P0A8V2 | E. coli RNA polymerase, fluorescence transcription assay | hit rate 0.2% among 62,000 | inhibition, %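 (tested at 10 µM)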 | AID 559, 2006; in the data active means inhibition above about 20%;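 further: 0% = enzyme without compound and 100% = no enzyme blank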
AP complement: alternative complement pathway inhibitors, primary screen, biochemical, ELISA, human serum, orthogonally pooled compounds. LPS-coated ELISA, C3 deposition; tested in compound mixtures. inhibition, % at 5 µM. hit rate 0.08% among 62,000;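 active means inhibition above 30% in each of the two pooled mixtures holding the compound, so the lower value exceeds 30%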;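 further: 0% = serum in Mg-EGTA without compound and 100% = EDTA serum blank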
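Assay system: human serum alternative complement pathway, C3 deposition on LPS-coated wells; Dosing: 5 µM per compound in ten-compound mixtures; Detection: Anti-C3 ELISA, OD 450 nm; Buffer or medium: Mg2+-EGTA GVB++ buffer containing human serum at 1:15 dilution; Timing: 1 h at 37 °C; Replication: two different pools per compound.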
HEK293 NFkB inh: inhibitors of PMA/ionomycin-induced NF-kB reporter, primary screen, antigen receptor NF-kB inhibitor project, cell-based, HEK-293 luciferase reporter, luminescence. HEK-293 NF-kB luciferase reporter. inhibition, % at 3 µM. hit rate 0.21% among 62,000;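 active means inhibition above the mean of all tested compounds plus 3 SD, cut at about 40% in these data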;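 further: 0% = stimulated DMSO wells and 100% = 10 µM reference inhibitor 5653914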
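Reagent: PMA plus ionomycin mix as NF-kB-activating stimulus. Assay system: NF-kB luciferase reporter HEK-293 cells. Technique: luminescence from luciferase substrate reagent. Incubation: 1 h compound pre-incubation, 16 h PMA/ionomycin at 37 °C. Benchmarks: DMSO only as uninhibited control, 10 µM reference inhibitor as full inhibition. Repeats: tested once.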
An asterisk follows results filed as active; / = no result shown.

SMILES	D1 mod	hDAT+cocaine	E coli RNAP	AP complement	HEK293 NFkB inh
COc1ccccc1NC(=O)NCCCN1CCN(c2cccc(Cl)c2)CC1	-4.18*	-1.56	-13.4	-14.7	15.6
COC(=O)c1cc(-c2ccc(OC)c(OC)c2)n[nH]1	7.01*	-0.463	7.8	-0.9	0.8
COc1ccc(-c2nc(C#N)c(NCCCN(C)C)o2)cc1OC	-0.678	2.6	0.1	7.4	9.2
CCc1ccc(CNc2ccc(O)cc2)cc1	-0.783	2.91*	5.5	1.3	-0.5
COc1cc(C2C(C#N)=C(C)NC3=C2C(=O)c2ccccc23)cc(OC)c1OC (stereo unspecified)	2	-1.31	5.2	11.0	43.0*
CN(C)CCCN1C(=O)C(=O)/C(=C(/O)c2ccc3c(c2)OCCO3)C1c1ccccn1 (stereo unspecified)	-0.0513	/	9.1	4.5	14.2
O=C(c1ccccc1F)N(Cc1ccc2c(c1)OCO2)Cc1cc2cc3c(cc2n2nnnc12)OCO3	/	0.885	/	/	/
COC(=O)c1sc2ccccc2c1N	2.85	-0.127	-3.6	10.2	2.8
Cc1cccc(N2CC3=C(C2=O)C(c2ccccc2)NC(=O)N3C)c1 (stereo unspecified)	0.257	0.261	-0.1	11.7	19.8
O=C(Nc1ccc2c(c1)OCO2)C1CCN(S(=O)(=O)c2cccc3cccnc23)CC1	/	-0.711	0.9	18.1	15.0
CC1=C[C@H]2OC(=O)[C@@H](C)[C@H]2C[C@@H]2[C@H]1C[C@@H](O)[C@@]2(C)O	/	-0.245	/	/	/
O=C(Nc1ccc2c(c1)OCO2)c1noc2c1CCCCC2	-4.42*	-1.92	7.1	5.7	-32.2
CCOc1ccc(-c2nnc(-c3cccs3)o2)cc1OCC	5.05*	-0.211	1.5	10.3	1.0
Cn1c(=O)[nH]c(=O)c2c1nc(NC1CCCCC1)n2CCO	1.87	-0.279	-0.6	21.3	18.4
Cc1cccc(N2CCN(C(=O)c3ccc(CS(=O)(=O)c4ccccc4C)o3)CC2C)c1 (stereo unspecified)	-0.119	0.62	-1.2	-4.1	41.9*
CS(=O)(=O)N1CCCC(c2nc(-c3ccc(S(=O)(=O)NCc4ccccc4)cc3)no2)C1 (stereo unspecified)	-3.03*	-0.0207	6.9	3.5	30.5
CC1=CC(C)(C)N2C(=O)C3(C(C#N)=C(N)Oc4cc(O)ccc43)c3c(C)c(C)cc1c32 (stereo unspecified)	/	2.63*	/	/	/
Cc1ccc(CNc2ccc3c(c2)OCO3)cc1	-4.97*	0.0661	4.8	-7.8	11.2
CCO[C@@H]1OC(C(=O)N2CCN(Cc3ccc4c(c3)OCO4)CC2)=C[C@H](c2cn(C(C)=O)c3ccccc23)[C@H]1CCCO	/	2.14*	/	/	/
C=CCN1C=C2C(=O)C(C)(OC(=O)CC)C(=O)C=C2C=C1CCCC (stereo unspecified)	/	-2.76*	/	/	/
Cc1c(Br)c([N+](=O)[O-])nn1C(C)C(=O)NCc1cccs1 (stereo unspecified)	/	-9.43*	/	/	/
COCCOC(=O)C1=C(C)NC2=C(C(=O)CC(C)(C)C2)C1c1ccc(N(C)C)cc1 (stereo unspecified)	-5.82*	0.971	5.8	8.8	14.0
CCNC(=O)CN(c1ccc(CC)cc1)S(C)(=O)=O	-0.699	-0.00253	2.3	13.2	/
CCNC(=O)c1ccccc1NC(=O)c1cccc(S(=O)(=O)N2CCC(C)CC2)c1	0.665	0.707	3.2	-0.6	-5.5
CC1CN(Cc2nc3c(c(=O)n(C)c(=O)n3C)n2Cc2ccc(Cl)cc2)CC(C)O1 (stereo unspecified)	0.741	/	11.9	11.4	6.2
SMILES	D1 mod	hDAT+cocaine	E coli RNAP	AP complement	HEK293 NFkB inh
CCn1cc(C(=O)O)c(=O)c2cc(F)c(N3CCN(C(=O)Nc4ccccc4)CC3)cc21	-2.18*	-0.333	-1.0	9.6	16.0
Cc1ccnc(NC(=O)CCCOc2cc(=O)n(C)c3ccccc23)c1	-3.3*	0.796	-2.8	-5.2	6.8
NC(=O)CC(NC(=O)c1ccccc1)C(=O)O (stereo unspecified)	/	-1.9	/	/	/
O=C(Nc1cccc2ccccc12)c1ccc(Cn2cc(Cl)cn2)cc1	/	0.107	/	/	/
CC1=NC(C(F)(F)F)(C(F)(F)F)C(C#N)=C(C)N1	0.149	-3.85*	8.9	1.3	14.8
O=C(Nc1ccc(-c2nc3ccccc3[nH]2)cc1)C1CCCO1 (stereo unspecified)	-4.95*	0.0591	3.9	18.3	-24.0
